We go through 30 molecules from PubChem BioAssay AID652011 (Sanford-Burnham Center for Chemical Genomics, 2013).

Where “and” joins values, the source holds several entries; their conditions need not be identical. Equal values may be shown once.

Hypoxia-inducible factor 1-alpha (Homo sapiens), sequence (Q16665 whole entry, looked up): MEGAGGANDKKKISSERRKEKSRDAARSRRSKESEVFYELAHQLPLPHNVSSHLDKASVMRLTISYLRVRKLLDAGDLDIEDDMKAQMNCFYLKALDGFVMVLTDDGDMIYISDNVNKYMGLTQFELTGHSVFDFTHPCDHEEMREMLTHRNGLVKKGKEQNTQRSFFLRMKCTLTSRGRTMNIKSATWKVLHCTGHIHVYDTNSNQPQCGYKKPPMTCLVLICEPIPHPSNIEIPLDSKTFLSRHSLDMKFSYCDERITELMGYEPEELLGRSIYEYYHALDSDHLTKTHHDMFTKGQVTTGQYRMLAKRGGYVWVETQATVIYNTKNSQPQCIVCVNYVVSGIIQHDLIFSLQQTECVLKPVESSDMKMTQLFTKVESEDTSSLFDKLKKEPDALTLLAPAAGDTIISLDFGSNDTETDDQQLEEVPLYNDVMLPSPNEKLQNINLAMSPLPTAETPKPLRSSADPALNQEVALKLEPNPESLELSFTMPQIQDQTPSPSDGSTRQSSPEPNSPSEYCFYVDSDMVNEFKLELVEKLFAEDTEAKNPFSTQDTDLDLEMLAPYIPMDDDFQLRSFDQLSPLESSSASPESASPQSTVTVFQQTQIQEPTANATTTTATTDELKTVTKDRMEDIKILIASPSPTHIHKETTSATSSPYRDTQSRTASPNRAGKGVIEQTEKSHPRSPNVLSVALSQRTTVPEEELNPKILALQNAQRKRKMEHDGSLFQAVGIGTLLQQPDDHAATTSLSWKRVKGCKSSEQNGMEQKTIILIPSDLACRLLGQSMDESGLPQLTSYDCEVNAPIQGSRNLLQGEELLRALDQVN

The target of the assay is Hypoxia-inducible factor 1-alpha (Homo sapiens) (UniProt Q16665). The experiment in a line: HIF-1a and HIF-2a reporter inhibitors, SAR follow-up, cell-based, luminescence, MIAPaCa-2, 786-0, panel (AID 652011). The note with it: MIAPaCa-2/PANC HIF reporter, luciferase luminescence, desferoxamine, overnight, HIF1a, run 1; at 99 µM (top of the series). The method in brief:
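Probe or stimulus – desferoxamine stimulus · Times – overnight compound incubation at 37 °C, 10 min reagent · Doses – compounds from 10 mM and 0.3125 mM stocks, 1% DMSO final · Technique – luminescence, One-Glo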
As to `CCc1ccc(-c2noc(CCC(=O)NC)n2)cc1`, the inhibition is -61.6%.
Then `CCNC(=O)CCc1nc(-c2c(Cl)cccc2Cl)no1`, with 13.2%; and `CNC(=O)CCc1nc(-c2ccccc2)no1`, with -13.3% and 12%.
`O=C(O)CCc1nc(-c2ccccc2)no1`: the inhibition is 4.64%.
To `CCCNC(=O)CCc1nc(-c2ccc(C(C)(C)C)cc2)no1` belongs -1.08%; to `CCOc1ccccc1NC(=O)CCc1nc(-c2ccc(C(C)(C)C)cc2)no1`, 54.8%; to `CC(C)(C)c1ccc(-c2noc(CCC(=O)Nc3ccccc3)n2)cc1`, 43%.
With `CC(C)c1ccc(-c2noc(CCC(=O)NC(C)(C)C)n2)cc1`, the inhibition is -0.968%.
Regarding `CCCCc1ccc(-c2noc(CCC(=O)NC3CC3)n2)cc1`, the inhibition was 2.18%.
Consider `CNC(=O)CCc1nc(-c2ccc(C(C)C)cc2)no1`, for which the inhibition was -38.5%.
In the case of `CC(C)(C)NC(=O)CCc1nc(-c2ccc(C(C)(C)C)cc2)no1`, the inhibition was determined as 84.3%.
Regarding `CCC(C)NC(=O)CCc1nc(-c2ccccc2)no1` (stereo not given), the inhibition was -33.5%.
For `CC(C)NC(=O)CCc1nc(-c2ccc(C(C)(C)C)cc2)no1`, the inhibition was determined as 17.3%.
In the case of `CCNC(=O)CCc1nc(-c2ccccc2)no1`, the inhibition is -39.4%.
Then `CC(C)(C)c1ccc(-c2noc(CCC(=O)Nc3cccc([N+](=O)[O-])c3)n2)cc1`, with 96.4%; and `CCNC(=O)CCc1nc(-c2ccccc2C)no1`, with -25.2%; and `COC(=O)CCc1nc(-c2ccc(C(C)(C)C)cc2)no1`, with 92.2%.
For the molecule `CC(C)(C)NC(=O)CCc1nc(-c2ccccc2)no1`, the inhibition was -47.1%.
To `CCNC(=O)CCc1nc(-c2ccccc2Cl)no1` belongs -17.5%.
For `CCc1ccc(-c2noc(CCC(=O)NC3CC3)n2)cc1`, the inhibition was -66.8%.
For `CNC(=O)CCc1nc(-c2ccc(C(C)(C)C)cc2)no1`, the inhibition came out at 21.1%.
Regarding `CCN(CC)C(=O)CCc1nc(-c2ccc(C(C)(C)C)cc2)no1`, the inhibition was -20.8% and 47.7%.
Take `CC(C)(C)c1ccc(-c2noc(CCC(=O)NCc3ccco3)n2)cc1`: the inhibition is 86.8% and 85.5%.
For the molecule `CCCCc1ccc(-c2noc(CCC(=O)NC(C)CC)n2)cc1` (stereo not given), the inhibition was 29.2%.
Turning to `CC(C)(C)c1ccc(-c2noc(CCC(=O)Nc3cccnc3)n2)cc1`, the inhibition amounted to 98.9%.
Then `CCc1ccc(-c2noc(CCC(=O)NC(C)(C)C)n2)cc1`, with -38.3%; and `C=CCNC(=O)CCc1nc(-c2ccc(C(C)(C)C)cc2)no1`, with -8.77%; and `CCC(C)NC(=O)CCc1nc(-c2ccc(C(C)C)cc2)no1` (stereo not given), with -41.9%.
Consider `CC(C)(C)c1ccc(-c2noc(CCC(=O)NC3CCCC3)n2)cc1`, for which the inhibition was 70.1%.
Then `COc1ccccc1NC(=O)CCc1nc(-c2ccc(C(C)(C)C)cc2)no1`, with 67.6%.

A word on the inhibition: it is the change of the read-out against control, counted positive when it falls.
